Measured values: PMC3962796 (Environmental science & technology, 2013)
Like-named read-outs stand apart in the source and are kept apart here.

How the values were obtained:
[1] = assay type: in vivo, male Sprague-Dawley rats; conditions: for half-life: male, Sprague-Dawley, rat, inhaled or intranasal, 1.8 ug
Method in brief: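 Male Sprague-Dawley rats (237.6 ± 1.6 g; n=4/group) were exposed nose-only to test compound vapor. The vapor came from air at 4.0 L/min bubbled through the neat compound at 25.0°C, then diluted to 10.0 L/min. Exposure was 1 h, a 1 h break, then 1 h. Shams breathed filtered air. Rats were killed 0, 4 and 8 h post exposure, shams at 2 and 6 h. Lung, liver and serum were PLE-extracted and analysed by GC-MS SIM. Results were blank/surrogate-corrected and lipid-normalized. Analysis used t-tests (p<0.05) and Gauss-Newton non-linear regression.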

[2] = cited from earlier work; for half-life after inhalation exposure (tissues overall): administered as part of Aroclor mixture, same duration of inhalation exposure, Figure S2
[3] = two-component exponential decay; blood, liver and muscle; intravenous; cited from earlier work
[4] = first order model fit, lipid weight basis

Oc1ccc(-c2cccc(Cl)c2)cc1Cl [4-OH-CB11, 3,3′-dichlorobiphenyl-4-ol]
ratio of 4-OH-CB11 to CB11 in liver ([1]; 0 h post exposure): 0.7±0.0 | mean liver 4-OH-CB11 level relative to sentinel rats ([1]; 4 h group vs sentinel rats): 15 fold | mean liver 4-OH-CB11 level relative to sham rats ([1]; 4 h group vs sham-exposed, not statistically significant): 4 fold | ratio of 4-OH-CB11 to CB11 in liver ([1]; 4 h post exposure): 0.9±0.2 | ratio of 4-OH-CB11 to CB11 in liver ([1]; 8 h post exposure): 1.1±0.1 | detection of 4-OH-CB11 in liver ([1]; liver of all PCB-exposed animals): detected | detection of 4-OH-CB11 in lung ([1]; lung samples of exposed rats): not detected | detection of 4-OH-CB11 in serum ([1]; serum samples of exposed rats): not detected

Clc1ccccc1-c1ccccc1 [CB1, monochlorobiphenyl]
level remaining during the inhalation exposure ([2]; Aroclor 1242 vapor inhalation): barely detectable levels

Clc1ccccc1-c1ccccc1Cl [CB4]
level remaining during the inhalation exposure ([2]; Aroclor 1242 vapor inhalation): barely detectable levels

Clc1ccc(-c2ccccc2Cl)cc1 [CB8, 2,4′-Dichlorobiphenyl]
half-life after inhalation exposure (tissues overall) [2]: 5 to 8 h

Clc1cccc(-c2cccc(Cl)c2)c1 [CB11, 3,3′-dichlorobiphenyl]
C0 (initial concentration) of CB11 in liver [1, 4]: 73.6 ng/g l.w. | C0 (initial concentration) of CB11 in serum [1, 4]: 295 ng/g l.w. | C0 (initial concentration) of CB11 in lung ([1]; first order model fit, lipid weight basis, inhalation 106 μg/m^3 for 2 h): 932 ng/g l.w. | half-life ([1]; liver): 2.1 h | half-life ([1]; lung): 1.9 h | half-life ([1]; serum): 1.8 h

Clc1ccc(-c2ccc(Cl)cc2)cc1 [CB15, 4,4′-dichlorobiphenyl]
half-life after inhalation exposure (tissues overall) [2]: 5 to 8 h

Clc1ccc(-c2ccc(Cl)cc2Cl)cc1 [CB28]
time of peak concentration after exposure ([2]; Aroclor 1242 vapor inhalation, suggests redistribution phase): 1 h

Clc1ccc(Cl)c(-c2c(Cl)ccc(Cl)c2Cl)c1Cl [CB136, 2,2′,3,3′,6′6′-hexachlorobiphenyl]
t½ of initial fast distribution phase [3]: 1.7 to 10.6 h | t½ of subsequent slower elimination phase [3]: 55.2 to 406 h

Clc1cc(Cl)c(-c2cc(Cl)c(Cl)cc2Cl)cc1Cl [CB153]
t½ of initial fast distribution phase [3]: 1.7 to 10.6 h | t½ of subsequent slower elimination phase [3]: 55.2 to 406 h
